The subject of this experiment is Plasmodium yoelii. In words: NOVARTIS: Antimalarial liver stage activity measured as reduction in Plasmodium yoelii schizont area in HepG2-A16-CD81 cells by immuno-fluorescence, and median schizont size at 10uM compound concentration. The experiment is classed as functional, organism-based. The procedure, abridged: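 Host and parasite nuclei stained with Hoechst 33342, parasites with αPyHSP70 antibody; 25 images per well by high-content imaging; median parasite (schizont) area measured by automated image analysis, ~50 schizonts per experiment, two or more independent experiments.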

Setting [1] is: Plasmodium yoelii, HepG2-A16-CD81.

Where “and” joins values, the source holds several entries; their conditions need not be identical. Equal values may be shown once.

`CCOC(=O)c1c(CNC)n(C)c2cc(Br)c(O)cc12.O=CO.O=CO` yielded a Schizont size of 175.56 um. This molecule showed an IC50 under setting [1] above 10 µM.
`[Br-].c1ccc(-c2nn(-c3ccccc3)[n+](-c3ccccc3)n2)cc1` gave a Schizont size of 26.51 um. In addition, under setting [1], the half-maximal inhibitory concentration (IC50) amounted to 0.107 µM.
Turning to `CCOC(=O)c1cnc2ccc(OC)cc2c1O`, the Schizont size was 30.16 um and 29.96 um. In addition, the IC50 (hepg2-a16-cd81) was 0.135 µM and 0.293 µM.
On to `CCCCOc1ccc(N(C(C)=O)C2=C(N3CCOCC3)C(=O)c3ccccc3C2=O)cc1`, for which the Schizont size is recorded as 74.84 um. The same molecule had an IC50 under setting [1] of 1.79 µM.
`CCCCN(CCCC)[P+](N(CCCC)CCCC)(N(CCCC)CCCC)N(CCCC)CCCC` displayed a Schizont size of 24.32 um. This molecule also had an IC50 under setting [1] of 0.0115 µM.
`CCc1c(C#N)c(N)nc(SCC(=O)c2ccc(C)cc2)c1C#N` showed a Schizont size of 189.13 um. For the same molecule, under setting [1], the IC50 is above 10 µM.
`CC(C)(C)C1CCc2[nH]c3ccccc3c(=O)c2C1` (centres undefined) returned a Schizont size of 22.13 um. Further, under setting [1], inhibition was half-maximal at 0.0983 µM (IC50).
Turning to `CC1(C)N=C(N)N=C(N)N1c1ccccc1.Cl`, the Schizont size is 37.05 um. Under setting [1], this molecule registered an IC50 of 0.1 µM.
For `OC1=C2C(=Nc3ccccc3SC2c2ccco2)c2ccccc21` (centres undefined), the Schizont size is 31.63 um. The same molecule showed an IC50 under setting [1] of 0.113 µM.
In turn, `CCc1noc(C)c1C(=O)NCCN1Cc2ccccc2OC(c2ccsc2)C1` (centres undefined) registered a Schizont size of 227.75 um. This molecule displayed an IC50 under setting [1] above 10 µM.
`CC(C)CC(N)C(=O)N1CCn2c(nc(-c3ccccc3)c2Nc2ccc3c(c2)OCO3)C1` (centres undefined) came in with an IC50 under setting [1] of 0.186 µM. This counts as sub-micromolar.
The molecule `COc1ccc2cc3[n+](cc2c1OC)CCc1cc2c(cc1-3)OCO2.[Cl-]` [BERBERINE CHLORIDE] yielded a Schizont size of 102.08 um. Moreover, 0.548 µM corresponded to half-maximal inhibition under setting [1] (IC50).
In turn, `Cc1cccc2c1[nH]c1nc(SCC(C)C)nnc12` returned a Schizont size of 36.43 um. The same molecule displayed an IC50 under setting [1] of 0.151 µM.
Molecule `O=C(c1cccc([N+](=O)[O-])c1)c1ccc(Cl)c(Cl)c1` displayed a Schizont size of 108.65 um. The molecule further yielded an IC50 under setting [1] of 3.81 µM.
Molecule `Cc1cccc(-c2cc3nc(C)c(C)c(O)n3n2)c1` showed a Schizont size of 67.43 um. In addition, under setting [1], the IC50 is 1.1 µM.
`CCCCCCCc1cc(O)c2c3c(c(=O)oc2c1)CCC(C)C3` (centres undefined) showed a Schizont size of 31.52 um. For the same molecule, the half-maximal inhibitory concentration (IC50) under setting [1] came out at 0.247 µM.
On to `Cc1cc(C(=O)Nc2cnn(Cc3ccc(Cl)cc3Cl)c2)no1`, for which the Schizont size is listed as 57.82 um. The same molecule had an IC50 under setting [1] of 0.335 µM.
Turning to `CCN1C=C(c2ccc(C)cc2)S/C1=C\c1sc2ccccc2[n+]1C`, the Schizont size is 37.89 um. In addition, the IC50 under setting [1] was 0.0045 µM.
The matching figures for `CCOC(=O)c1ccc(NC(=O)CSc2nc(NCc3ccccc3)c3ccccc3n2)cc1`: 69.2 um and 0.0381 µM.
In turn, `Cc1nc2cc(-c3ccc(I)cc3)nn2c(O)c1C` came in with a Schizont size of 35.28 um. Under setting [1], this molecule gave an IC50 of 0.119 µM.
`N#CC1=C(N)Oc2c3c(c4ccccc4c2C1c1ccc(F)cc1)C(c1ccc(F)cc1)C(C#N)=C(N)O3` (centres undefined) gave a Schizont size of 105.63 um. In addition, half-maximal inhibition under setting [1] (IC50) was put at 3.93 µM.
For `Cc1cccc(NC(=S)NC2CC3CCCC(C2)N3CCc2ccccc2)c1` (centres undefined), the Schizont size is listed as 67.74 um. Further, the IC50 under setting [1] turned out to be 0.277 µM.
In turn, `COc1ccc2[nH]c(SCC(=O)Nc3cccc(NC(=O)CSc4nc5cc(OC)ccc5[nH]4)n3)nc2c1` came in with a Schizont size of 180.05 um. This molecule also had an IC50 under setting [1] above 9.29 µM.
In turn, `Cc1[nH]c2ccccc2c(=O)c1Br` came in with a Schizont size of 29.43 um. The same molecule gave a 50% inhibitory concentration (IC50) under setting [1] of 0.214 µM.
The matching figures for `Cc1cc(OC(C)C(=O)N2CCc3ccccc32)ccc1Cl` (centres undefined): 59.6 um and 0.776 µM.
The molecule `COc1cccc(-c2cncc(-c3cncc(OC)c3)n2)c1` returned an IC50 under setting [1] above 10 µM.
Take `CCCCCCCCn1c(C)[n+](CC)c2cc(C(=O)OCC)ccc21.[I-]`: the Schizont size was 63.77 um. The molecule also registered an IC50 under setting [1] of 0.99 µM.
The matching figures for `O=C1c2ccccc2C2=Nc3ccccc3SC(c3ccccc3F)C12` (centres undefined): 28.6 um and 0.239 µM.
In the same order, the values of `c1ccc(-c2cc(N3CCN(c4ccccn4)CC3)nc(-c3ccccn3)n2)nc1` are 24.32 um and 0.0175 µM.
Turning to `CC(C)NCC(O)Cn1c2ccc(Cl)cc2c2cc(Cl)ccc21` (centres undefined), the Schizont size was determined as 88.41 um. In addition, 2.97 µM corresponded to half-maximal inhibition under setting [1] (IC50).
Molecule `O=C(Nc1ccc(-c2nc3ccccc3[nH]2)cc1)c1ccc(-c2ccc(Cl)cc2)o1` showed an IC50 under setting [1] of 6.65 µM.
Molecule `CCNC(=O)C1CCN(c2cccc3c2C(=O)N(C2CCCCCCC2)C3=O)CC1` registered a Schizont size of 30.48 um. For the same molecule, under setting [1], inhibition was half-maximal at 0.269 µM (IC50).
The molecule `CCC(C)Nc1nc(NC(C)CC)nc(N2CCCCCC2)n1` (centres undefined) registered a Schizont size of 20.35 um. Moreover, the IC50 under setting [1] worked out at 0.3 µM.
As for `Oc1c2c(nc3cc(-c4ccc(Br)cc4)nn13)CCCC2`, half-maximal inhibition under setting [1] (IC50) required 0.499 µM.
As to `CC1CC(N(C(=O)c2ccc(Cl)cc2Cl)c2ccccc2)c2ccccc2N1C(=O)c1ccc(Cl)cc1` (centres undefined), the Schizont size is recorded as 110.64 um. The IC50 under setting [1] is 3.64 µM.
`COc1ccc2sc(Nc3nc(-c4ccccn4)cs3)nc2c1` showed a Schizont size of 28.91 um. Moreover, half-maximal inhibition under setting [1] (IC50) was put at 0.159 µM.
In the same order, the values of `COc1ccc(C2N(Cc3ccccc3)c3ccccc3N2Cc2ccccc2)cc1` are 30.79 um and 0.121 µM.
In the case of `CCOc1ccc(Nc2cc(=O)oc3ccccc23)cc1`, the Schizont size was 43.94 um. Besides, under setting [1], 0.502 µM corresponded to half-maximal inhibition (IC50).
For `COC(=O)C1=C(C)NC2=C(C(=O)CC(c3ccccc3Cl)C2)C1c1ccc([N+](=O)[O-])cc1` (centres undefined), the Schizont size worked out at 61.06 um. Moreover, the IC50 under setting [1] amounted to 0.842 µM.
Turning to `CCN(CC)c1ccc(N=Cc2ccc(Sc3nc4ccccc4s3)o2)cc1`, the Schizont size worked out at 152.6 um. In addition, the IC50 under setting [1] is above 10 µM.
The matching figures for `Cc1ccc(OCC(=O)Nc2cccc(-c3nc4ncccc4o3)c2)cc1C`: 160.01 um and above 10 µM.
In the same order, the values of `Cc1oc2c(c1C(=O)NCCCn1ccnc1)C(=O)c1ccccc1C2=O` are 12.53 um and 0.119 µM.
Under setting [1], `CC(c1nc2ccc(Cl)cc2c(=O)n1C)N1CCN(S(=O)(=O)c2cccc3ccccc23)CC1` (centres undefined) came in with an IC50 of 0.0223 µM.
As to `CCc1cc2c(cc1-c1csc(NC(=N)N)n1)C(C)(C)CCC2(C)C`, the Schizont size is reported as 92.27 um. This molecule also gave a half-inhibitory concentration (IC50) under setting [1] of 2.9 µM.
Take `COc1ccc2nc(-c3ccccc3)cc(NCCN(C)C)c2c1`: the Schizont size was 69.1 um. The same molecule returned an IC50 under setting [1] of 0.57 µM.
`CN(Cc1ccccc1)C(=O)CSc1nc(NCc2ccccc2)c2ccccc2n1`: the Schizont size turned out to be 67.84 um. In addition, the IC50 under setting [1] is 0.00713 µM.
Molecule `[I-].c1ccc(CSc2scnc2[P+](c2ccccc2)(c2ccccc2)c2ccccc2)cc1` showed a Schizont size of 21.61 um. This molecule came in with an IC50 under setting [1] of 0.0685 µM.
As for `Cc1cccc(C)c1N(CC(=O)NCc1ccco1)S(C)(=O)=O`, the Schizont size came to 194.24 um. The molecule further displayed an IC50 under setting [1] above 10 µM.
Consider `O=c1c2ccccc2[nH]c2ccc(F)cc12`, for which the Schizont size was determined as 29.64 um. For the same molecule, the IC50 under setting [1] is 0.223 µM.
For the molecule `COc1ccc2nc(C)cc(Nc3ccc(Cl)c(Cl)c3)c2c1`, the Schizont size stood at 39.25 um. The molecule also registered an IC50 under setting [1] of 0.438 µM.
The molecule `CCCc1nc2ccc(NC(=O)c3ccco3)cc2c(=O)n1Cc1ccc(-c2ccccc2)cc1` gave a Schizont size of 25.78 um. Moreover, the midpoint of inhibition under setting [1], the IC50, lay at 0.306 µM.
The matching figures for `Oc1c(CN2CCN(Cc3ccc4cccnc4c3O)CC2)ccc2cccnc12`: 21.19 um and 0.0966 µM.
In the same order, the values of `O=C(c1cccs1)N1CCN(c2ccc([N+](=O)[O-])c(NC3CC3)c2)CC1` are 83.6 um and 0.692 µM.
`CCCCCCCn1c2c(c(=N)c3ccccc31)CCC2.I` had a Schizont size of 23.59 um. This molecule had an IC50 under setting [1] of 0.0765 µM.
`O=C(c1ccc2nc(N3CCCCC3)sc2c1)N1CCN(Cc2ccc3c(c2)OCO3)CC1` showed a Schizont size of 168.67 um. The half-maximal inhibitory concentration (IC50) under setting [1] is above 9.22 µM.
In turn, `c1ccc(OCCOc2ccc(Nc3ccnc4cc5ccccc5cc34)cc2)cc1` displayed a Schizont size of 18.06 um. This molecule also displayed an IC50 under setting [1] of 0.0675 µM.
In the case of `CCCCNC(=O)C1CCC(CN(Cc2c(Cl)cccc2Cl)S(=O)(=O)c2ccc(Br)cc2)CC1` (centres undefined), the Schizont size is 29.64 um. Under setting [1], this molecule yielded an IC50 of 0.124 µM.
As for `CCc1ccccc1NC(C)=O`, the Schizont size is listed as 188.81 um. The IC50 under setting [1] is above 10 µM.
For the molecule `c1ccc(-c2csc(Nc3nc4cc5c(cc4s3)OCO5)n2)nc1`, the Schizont size worked out at 34.44 um. This molecule showed an IC50 under setting [1] of 0.0789 µM.
For `Cc1c(C#N)c2ccccc2n1CC(=O)Nc1ccc(Br)cc1`, the Schizont size is 158.02 um. Also, under setting [1], the half-inhibitory concentration (IC50) is above 10 µM.
As for `CC[n+]1c(/C=C/C=C2\N(C)c3ccccc3C2(C)C)n(-c2ccccc2)c2cc(Cl)ccc21`, the Schizont size turned out to be 12.53 um. Also, under setting [1], it took 0.0136 µM to reach half-maximal inhibition (IC50).
For the molecule `OC1=C2C(=Nc3ccccc3SC2c2ccc(Br)cc2)c2ccccc21` (centres undefined), the Schizont size amounted to 34.03 um. Under setting [1], this molecule had an IC50 of 0.327 µM.
With `CCOc1ccc(Nc2nc(NCc3ccco3)c3ccccc3n2)cc1`, the Schizont size came out at 75.78 um. Besides, the IC50 under setting [1] is 0.105 µM.
Take `Cc1ccc(S(=O)(=O)Nc2nc3n(n2)C(c2ccccc2)C=C(c2ccccc2)N3)cc1` (centres undefined): the Schizont size is given as 198.42 um. Also, the IC50 under setting [1] is above 10 µM.
Regarding `CCN1C(C)=C(C)S/C1=C\c1ccc2cc(C)ccc2[n+]1C`, the Schizont size was found to be 14.93 um. In addition, the midpoint of inhibition under setting [1], the IC50, lay at 0.0113 µM.
`Br.Cc1ccnc(Nc2nc(-c3ccccn3)cs2)c1` registered a Schizont size of 19.21 um. Also, the IC50 under setting [1] worked out at 0.0956 µM.
`CCOC(=O)C1=C(C)NC2=C(C(=O)C(C(=O)OCC)C(c3ccccc3OC)C2)C1c1cc(OC)c(OC)c(OC)c1` (centres undefined) had a Schizont size of 103.54 um. The IC50 under setting [1] is 0.509 µM.

The record behind these values is ChEMBL document CHEMBL1789904, “Imaging of Plasmodium liver stages to drive next-generation antimalarial drug discovery” (Science, 2011).
